The values below come from the EternaBench riboswitch data.

The data set deals with MS2 coat protein. The experiment in a line: apparent Kd, MS2 coat protein; higher = weaker binding; RNA-MaP array; FMN 200 µM where present. The gist of the method:
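Stalled E. coli RNA polymerase transcribed each design on Illumina sequencing-chip clusters. The clusters were titrated with SNAP-549-labelled MS2 coat protein, starting at 0.7 or 1.5 nM and doubling up to 3 µM, first without ligand and then with constant ligand, in 100 mM Tris-HCl pH 7.5, 80 mM KCl, 4 mM MgCl2, BSA, DTT, yeast tRNA and Tween-20. Green signal was normalised to red-channel RNA signal and to the control-cluster median Fmax. The apparent Kd is the median of filtered binding-curve fits made for each cluster.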

[1] abbreviates: designed as: ON switch for flavin mononucleotide, no ligand.
Setting [2] is: ligand present: flavin mononucleotide, designed as: ON switch for flavin mononucleotide.
[3] abbreviates: designed as: OFF switch for flavin mononucleotide, no ligand.
The mark [4] stands for this setting: ligand present: flavin mononucleotide, designed as: OFF switch for flavin mononucleotide.

What is called apparent Kd is the concentration giving half-maximal binding under the conditions of the assay.

In the case of “GGACGUCACAUGAACAUGAGGAUCACCCAUGUAAAUUCUCAUGAGGAUAUGGAUCCUAAUUGGAUCCAGAAGGCGUGGACGUCC”, the “apparent Kd” value under setting [1] came to 1030 nM and the “apparent Kd” value under setting [2] was found to be 415 nM.

As to “AAUCAGCGAGGAUAUACAGAUUCUGGGUGCGGCUCGGCGAGACAUGAGGAUCACCCAUGUAGAAGGUGCUAGCC”, the “apparent Kd” value reads like this: under setting [3], 37.9 nM; under setting [4], 43.8 nM.

As to “AGUAAGAUGCAGAAGGUGUCAGCGAGAGCUGUACAUGAGGAUCACCCAUGUUGUCGGUGACGACACAAGGAUAUGCAUCUUACA”, the “apparent Kd” value under setting [1] came out at 24.7 nM and the “apparent Kd” value under setting [2] worked out at 6.28 nM.

Take “UUCUUCUGAGGAUAUACAUAGAUUUACAUGAGGAUCACCCAUGUUCCUCUAUGUAUAAAUGUAGAAGGCAGAAGUU”: the “apparent Kd” value reads like this: under setting [3], 16.9 nM; under setting [4], 91.2 nM.

For “UGUAGGAGCAGAGGAUAUUACAUGAGGAUCACCCAUGUAUGAACCAAUAGCUGGAAACAGCAAUGUAAGAAGGCUGCUCCGACA”, the “apparent Kd” value under setting [3] was determined as 12.2 nM and the “apparent Kd” value under setting [4] amounted to 187 nM.

Consider “AUCAGCUCGUCAGGAUAUACGUCACUGCGUCAGCAGUGUGGUAAUAUCACAUGAGGAUCACCCAUGUAGAAGGGACGAGCUGAU”, for which the “apparent Kd” value turned out to be 5.27 nM under setting [3] and 6.28 nM under setting [4].

For the sequence “AGCCGAGUAGGAUAUGCAUACUUACAGGAAAGCUGUAUGGUACAUGAGGAUCACCCAUGUAGAAGGGCUCUGAA”, the “apparent Kd” value worked out at 25 nM under setting [3] and 21.2 nM under setting [4].

“UGGUACAUGGGAGGAUAUCAUGAACUUACAUGAGGAUCACCCAUGUCGAUGGAGACAUCGGAGAUUGAGAAGGCCCAUGUACCU”: the “apparent Kd” value reads like this: under setting [1], 77.6 nM; under setting [2], 22.4 nM.

“CGUUCAGCGAACGAUACGAAUGGACAUGAGGAUCACCCAUGUAGAAGGACAGGAGAAUAACGACUGUAGGAUAUACAUUUAGUG”: the “apparent Kd” value reads like this: under setting [3], 41.1 nM; under setting [4], 84.8 nM.

In the case of “UUACUAUUACAGAAGGUUAAAUAAUAUAUAAAUGAAGGAUAUGUAACAUGAGGAUCACCCAUGUUUCACCCAUAUGAGGAUCAC”, the “apparent Kd” value is 8.49 nM under setting [3] and 7.99 nM under setting [4].

Regarding “UGUCGGAGCAGAGGAUAUAACAUGAGGAUCACCCAUGUAUGAACCAAUAGCUGGAAACAGCAAUGUAAGAAGGCUGCUCCGACA”, the “apparent Kd” value by setting is: under setting [3], 5.8 nM; under setting [4], 6.69 nM.

In the case of “AAGGAGUAAGGAUAUGCUGCUCGUCACUUGCGUGAUGAGUAGCAGAAGGUACAUGAGGAUCACCCAUGUAAAAA”, the “apparent Kd” value is, setting by setting: under setting [3], 24.5 nM; under setting [4], 18.3 nM.

Take “UAUAUGUCAGGAUAUCGAUUGGAACGGAAUUCGGUUCUGGUUGAGAAGGGACAUGAGGAUCACCCAUGUUUUUC”: the “apparent Kd” value is, setting by setting: under setting [3], 36.2 nM; under setting [4], 222 nM.

In the case of “GUAGCAAUCGGAGGAUAUGGGUUAUACAUGAGGAUCACCCAUGUUAAUUUACUAGAAGGCCGAUUGCUACAAGAGCGAAAGCUC”, the “apparent Kd” value stood at 10.8 nM under setting [1] and 5.7 nM under setting [2].

Turning to “GGUGGACAUGAGGAUCACCCAUGUGAGGAUAUCGGCCGGUUCGUGGUGGCUGGCGUCUCGAGAAGGCACAUAGU”, the “apparent Kd” value under setting [3] was determined as 153 nM and the “apparent Kd” value under setting [4] came out at 129 nM.

As for “AAGAUCGGAGGAUAUGAAAGGCGUUACAUGAGGAUCACCCAUGUCGGUUUCAUGUUCGUCUCAGAAGGCCGACUCC”, the “apparent Kd” value under setting [3] stood at 84.7 nM and the “apparent Kd” value under setting [4] is 311 nM.

As to “GGGCUCGGAGGAUAUACAUGAGGAUCACCCAUGUACUCGGGCUCUAUUGGGCUCGGGUGUAGAAGGUCGGGCUC”, the “apparent Kd” value by setting is: under setting [3], 14.9 nM; under setting [4], 14.6 nM.

In the case of “UAAUGAUAAGCAGGAUAUACUACACAUGAGGAUCACCCAUGUGUGUGAUCCACUCUCGUAUGGUAGUAGAAGGGCUCAGAGUAC”, the “apparent Kd” value is, setting by setting: under setting [3], 153 nM; under setting [4], 80.6 nM.

With “UUGGACUACGUAGGAUAUGUAGGAUAUUCCUACAUGAGGAUCACCCAUGUUAGCAUGUAAGUAGGACAGAAGGACGUGGUCCAU”, the “apparent Kd” value runs as follows: under setting [1], 540 nM; under setting [2], 24.9 nM.

Turning to “CCAUGACAAAGUCAUGGAUUACGAACAUGAGGAUCACCCAUGUAGGAUAUGCUACUCAAAGAGUAGCAGAAGGACAUGUGUCUU”, the “apparent Kd” value under setting [3] is 32.9 nM and the “apparent Kd” value under setting [4] is 165 nM.

On to “UCGAUAAGGAGAGGAUAUGGACAUGAGGAUCACCCAUGUACAUGGGAAUAUAUACUGAAUUUUUACUAGAAGGCUUACAUAAUU”, for which the “apparent Kd” value is 16.4 nM under setting [3] and 14.8 nM under setting [4].

Turning to “AGCCUAGCAGGAUAUGCCCGGGAUAACAUGAGGAUCACCCAUGUGACUGAUUGAUAUCCUGCAGAAGGGCUAGGGA”, the “apparent Kd” value under setting [3] was 24.4 nM and the “apparent Kd” value under setting [4] is 122 nM.

Take “UGUGCAGAAGGAUAUGCGUAAUGGCCGUGAGGCCUAGAUCUACAUGAGGAUCACCCAUGUAGAAGGUCUGUACU”: the “apparent Kd” value under setting [3] is 16.6 nM and the “apparent Kd” value under setting [4] is 16.4 nM.

In the case of “GUCAGCUCCUGAGGAUAUACAACACUGCUUCGGCAGUGUAUUAAGAUCACAUGAGGAUCACCCAUGUAGAAGGCACGAGCUGAU”, the “apparent Kd” value runs as follows: under setting [3], 12.1 nM; under setting [4], 156 nM.

Regarding “GCGUAACAUGAGGAUCACCCAUGUGCCCGAGAAUUCGGGCCGAGAAGGGUGACCGGUCGUAUGGCACAGGAUAUCGACGUUGUG”, the “apparent Kd” value under setting [1] is 30.6 nM and the “apparent Kd” value under setting [2] stood at 13.4 nM.

For “AAAUCAGCAGGAUAUGCGAUGUUGUGCUAGAUAGCGGGACCACAUGAGGAUCACCCAUGUAGAAGGGCUAGAUA”, the “apparent Kd” value is, setting by setting: under setting [3], 51.4 nM; under setting [4], 18.9 nM.

Take “UUGUUGUAUGUAGGAUAUGCAUAUUAUUAUUAUGCAGAAGGACAUGAGGAUCACCCAUGUAUGUUAUUAUUAUAUGUUAUAUAU”: the “apparent Kd” value by setting is: under setting [3], 27.6 nM; under setting [4], 35.6 nM.

For the sequence “UACCUGAGGCAAAGCUUUAGGUAUACAUGAGGAUCACCCAUGUAGGAUAUGGUAGGCUUUGCUUACCAGAAGGACAUGUAAAUU”, the “apparent Kd” value is, setting by setting: under setting [3], 20.5 nM; under setting [4], 67.8 nM.

On to “GGACGGUUCGUCAGGAUAUGCUCUACCUCGGUAGAGCAGAAGGGACAUGAGGAUCACCCAUGUGAGAACUGUUC”, for which the “apparent Kd” value is, setting by setting: under setting [3], 18.4 nM; under setting [4], 17.3 nM.

With “ACAUGGUAGUAGAAGGGUAUUACUUUAGAUACAACCAUUUGUUUAGUUUAUACAGGAUAUGCUUACAUGAGGAUCACCCAUGUU”, under setting [4], the “apparent Kd” value stood at 8.74 nM.

Take “UGAUAGGACAGAGGAUAUACGGAUAGGAUCUACUAUCUUUCUCAAAUAACAUGAGGAUCACCCAUGUAGAAGGCUGUCCUAUCU”: the “apparent Kd” value amounted to 23.2 nM under setting [3] and 119 nM under setting [4].

In the case of “AUCUUGUCAGGAUAUCGUACAAUAUGGAAAACAUAGAGGUACGAGAAGGGACAUGAGGAUCACCCAUGUAAAAC”, the “apparent Kd” value under setting [3] came to 40.2 nM and the “apparent Kd” value under setting [4] came to 84.5 nM.

In the case of “CUACGGGACGGAGAUCGUGGUGAAGUAGAAGGGUGAGAUGACAUGAGGAUCACCCAUGUAGUAGCGCAGGAUAUACGGCACCGG”, the “apparent Kd” value by setting is: under setting [1], 388 nM; under setting [2], 103 nM.

As for “CCUUUGUCAGGAUAUCAGAACGCGCUCGUAGGGAGCGCGAAUGAGAAGGGACAUGAGGAUCACCCAUGUAAAGA”, the “apparent Kd” value by setting is: under setting [3], 94.7 nM; under setting [4], 492 nM.

As to “CUUCAGUAAGGAUAUCAGCUUAGGAGGUUGGUAAUGAGAGCUGAGAAGGUACAUGAGGAUCACCCAUGUUAGUU”, the “apparent Kd” value runs as follows: under setting [3], 20.3 nM; under setting [4], 33 nM.

With “GGUAGGUUCACAGGAUAUGCUAUCCUUUGGGUAGCAGAAGGGUGAUAACAUGAGGAUCACCCAUGUCCUACCGGGCGUGAGCCC”, the “apparent Kd” value is, setting by setting: under setting [1], 1120 nM; under setting [2], 113 nM.
